Read-outs that look alike come from different tables or passages of the source.
Key:
[1] = 24-h euglycaemic clamp after a single SC dose; format: in vivo, healthy subjects (human)
[2] = cited from earlier work
[3] = format: in vivo, healthy subjects (human); conditions: for C max,IDeg,SD, mean estimate: serum, ELISA
Outline: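 Fasted healthy adults (n=20) in a randomised, open-label, complete crossover received single SC doses of 0.4 U/kg, 13–21 days apart. Dosing was by syringe into a lifted skinfold of anterior thigh, lower abdominal wall or outer deltoid, each followed by a 24-h euglycaemic clamp (4.5 mmol/L). Serum was sampled over 120 h and assayed by compound-specific sandwich ELISA (LLOQ 20 pmol/L).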

[4] = single SC dose 0.4 U/kg in abdomen, 20 evaluations
[5] = single SC dose 0.4 U/kg in deltoid, 20 evaluations
[6] = single SC dose 0.4 U/kg in thigh, 19 evaluations
[7] = single SC dose 0.4 U/kg, ANOVA of log-transformed AUC
[8] = single SC dose 0.4 U/kg, ANOVA of log-transformed values

insulin degludec
GIRmax,SD, mean estimate [1, 4]: 3.0 mg/(kg·min)
GIRmax,SD, mean estimate [1, 5]: 3.0 mg/(kg·min)
GIRmax,SD, mean estimate [1, 6]: 2.7 mg/(kg·min)
Time to reach steady state ([2]; once-daily injections): 2 to 3 days
Maximum concentration (C max,IDeg,SD) higher in deltoid or abdomen than in thigh ([3]; single SC dose 0.4 U/kg): 23–27%
C max,IDeg,SD, mean estimate [3, 4]: 2,388 pmol/L
C max,IDeg,SD, mean estimate [3, 5]: 2,462 pmol/L
C max,IDeg,SD, mean estimate [3, 6]: 1,938 pmol/L
AUCIDeg,0–120h,SD mean ratio [95 % CI], abdomen vs. deltoid [3, 7]: 1.01 [0.96–1.06]
AUCIDeg,0–120h,SD mean ratio [95 % CI], abdomen vs. thigh [3, 7]: 1.07 [1.03–1.11]
AUCIDeg,0–120h,SD mean ratio [95 % CI], deltoid vs. thigh [3, 7]: 1.06 [1.01–1.10]
C max,IDeg,SD mean ratio [95 % CI], abdomen vs. deltoid [3, 8]: 0.97 [0.84–1.12]
C max,IDeg,SD mean ratio [95 % CI], abdomen vs. thigh [3, 8]: 1.23 [1.07–1.42]
C max,IDeg,SD mean ratio [95 % CI], deltoid vs. thigh [3, 8]: 1.27 [1.08–1.49]

insulin detemir
AUC higher following SC injection in abdomen or deltoid than in thigh [2]: approximately 10%

insulin glargine
Half-life after SC administration [2]: 12 h

Reference: publication PMC4143594 (Clinical Drug Investigation, 2014)
